Measured values published in PubChem BioAssay.
The source made the active and inactive calls. Cut-off read from the data, not from the text of the source, unless noted: active = inhibition above about 30%; inactive = the rest.

Columns and labels:
[1] = Her2 expression decrease, cell viability multiplex – SKBR3 breast tumor cells, AlphaScreen, ATP viability, primary screen (AID 461;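 active = Her2 level under about 52% in both replicate screens, with viability over 70% of control, limit read from the data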;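 for Her2 level: lower value means less Her2 protein in the cells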;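 for viability: percent of carrier control wells set as 100% viability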); conditions: SKBR3 Her2 protein level, 18-24 h, measured here: SKBR3 viability, ATP luminescence, at 10 µM
[2] = target: Receptor tyrosine-protein kinase erbB-2 (Homo sapiens) (UniProt P04626); assay: as above; conditions: 18-24 h, at 10 µM, stronger effect = lower value
[3] = reduced viability of SK-BR-3 breast cancer cells – cell-based, 24 h, human, pilot screen (AID 572;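 active = viability at or below 10% of carrier control in both of two separate runs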;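 note: compound exposure lasted between 18 and 24 h rather than exactly 24 h; 100% = carrier-treated control wells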); conditions: SK-BR-3 viability, CellTiter-Glo luminescence, at 10 µM, stronger effect = lower value
[4] = HUVEC growth inhibition – cell-based, human, primary screen (AID 575;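 active = viability at or below 30% in both replicate assays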;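 note: 100% = median of untreated cell wells with 0.1% DMSO on each plate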); conditions: HUVEC proliferation, CellTiter-Glo luminescence, 72 h; at 10 µM; stronger effect = lower value
Summary of the method: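 Material: primary human umbilical vein endothelial cells / Schedule: 72 h exposure, 37 °C, 5% CO2, 30 min RT equilibration / Signal: ATP-based CellTiter-Glo luminescent read / Read-out basis: percent of median DMSO-control luminescence / Control set: 32 DMSO-only cell-control wells (high), 32 MePR drug-control wells (low) per plate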

[5] = H69AR cell proliferation blockers – human, duplicate replicates, primary screen (AID 580;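 active = viability at or under a set limit in both replicates, limit being median viability minus 3 SD, cut at about 48% in these data, passing the limit was not always enough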;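 note: 100% = mean luminescence of untreated wells and 0% = no signal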); conditions: H69AR lung tumor cells viability, ATP luminescence, 72 h; at 10 µM; stronger effect = lower value
[6] = MRP1 drug-resistance reversers in H69AR cells – cell-based, doxorubicin co-treatment, pilot screen (AID 601;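 active = viability loss from added drug above about 55%, and viability with drug at most 40%, in both replicates, limit read from the data, passing the limit was not always enough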); conditions: CellTiter-Glo, 72 h, at 10 µM; for differential viability (reversal): stronger effect = higher value
[7] = yeast transport mutant growth inhibition pilot in 384-well plates, post-Golgi transport modulator project (AID 636; in the data active = inhibition above about 31%); conditions: absorbance 615 nm, about 18 h, stronger effect = higher value
[8] = growth suppression of yeast trafficking mutant, preliminary HTS, modulators of trafficking downstream of Golgi apparatus project, 1536-format plate, OD 615 nm (AID 637); conditions: yeast transport mutant growth, absorbance 615 nm, 18 h; stronger effect = higher value
[9] = H69AR cells + 2 uM doxorubicin, measured here: viability with 2 uM doxorubicin, stronger effect = lower value
[10] = H69AR cells, compound alone cytotoxicity

Sequence of Receptor tyrosine-protein kinase erbB-2 (Homo sapiens) (P04626 whole entry, looked up): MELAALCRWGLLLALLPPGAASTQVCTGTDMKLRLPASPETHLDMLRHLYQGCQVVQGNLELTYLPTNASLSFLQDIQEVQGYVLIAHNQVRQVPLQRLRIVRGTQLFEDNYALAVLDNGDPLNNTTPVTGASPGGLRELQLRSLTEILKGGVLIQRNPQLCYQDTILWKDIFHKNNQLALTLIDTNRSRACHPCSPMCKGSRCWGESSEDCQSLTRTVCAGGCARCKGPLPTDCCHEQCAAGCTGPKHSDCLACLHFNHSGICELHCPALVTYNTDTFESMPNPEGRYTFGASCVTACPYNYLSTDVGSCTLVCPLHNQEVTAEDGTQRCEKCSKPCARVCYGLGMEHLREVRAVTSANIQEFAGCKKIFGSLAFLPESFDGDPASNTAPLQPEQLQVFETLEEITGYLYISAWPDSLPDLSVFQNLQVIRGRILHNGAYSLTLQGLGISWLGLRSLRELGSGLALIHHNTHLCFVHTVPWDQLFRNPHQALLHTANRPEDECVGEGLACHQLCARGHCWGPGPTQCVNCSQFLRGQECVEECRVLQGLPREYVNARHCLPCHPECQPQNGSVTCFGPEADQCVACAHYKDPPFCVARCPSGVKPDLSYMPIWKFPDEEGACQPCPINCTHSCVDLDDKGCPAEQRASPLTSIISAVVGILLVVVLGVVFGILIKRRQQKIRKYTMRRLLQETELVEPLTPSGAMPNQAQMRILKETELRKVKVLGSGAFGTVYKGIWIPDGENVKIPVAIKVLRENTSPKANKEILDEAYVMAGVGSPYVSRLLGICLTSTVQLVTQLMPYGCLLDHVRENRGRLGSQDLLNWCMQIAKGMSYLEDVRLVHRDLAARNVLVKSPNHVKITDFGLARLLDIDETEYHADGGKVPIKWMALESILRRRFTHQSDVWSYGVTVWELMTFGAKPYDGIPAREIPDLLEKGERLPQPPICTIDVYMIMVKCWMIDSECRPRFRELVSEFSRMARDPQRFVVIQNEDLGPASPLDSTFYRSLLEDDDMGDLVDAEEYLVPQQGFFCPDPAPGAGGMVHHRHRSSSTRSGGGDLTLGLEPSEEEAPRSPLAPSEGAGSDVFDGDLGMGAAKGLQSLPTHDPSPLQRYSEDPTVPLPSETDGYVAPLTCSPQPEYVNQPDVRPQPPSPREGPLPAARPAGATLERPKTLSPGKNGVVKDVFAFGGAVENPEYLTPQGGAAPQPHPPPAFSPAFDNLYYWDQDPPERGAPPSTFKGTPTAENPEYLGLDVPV

COc1ccc(-c2noc(CN3C(=O)c4ccccc4C3=O)n2)cc1
viability [1]: 102%
Her2 level [2]: 108% (inactive)
viability [3]: 102% (inactive)
viability [4]: 97.5% (inactive)
viability [5]: 102% (inactive)
differential viability (reversal) ([6]; H69AR cells + 2 uM doxorubicin): 5.23% (inactive)
viability [6, 9]: 96.4%
viability [6, 10]: 102%
inhibition [7]: -0.92% (inactive)
inhibition [8]: 11.3% (inactive)

Cc1ccc2nc(SC(C)C(=O)N3CCCC3)[nH]c2c1 (stereo not given)
viability [1]: 87.5%
Her2 level [2]: 108% (inactive)
viability [3]: 87.5% (inactive)
viability [4]: 91.4% (inactive)
viability [5]: 97.6% (inactive)
differential viability (reversal) ([6]; H69AR cells + 2 uM doxorubicin): 6.04% (inactive)
viability [6, 9]: 91.6%
viability [6, 10]: 97.6%
inhibition [7]: -0.92% (inactive)
inhibition [8]: -6.35% (inactive)

CCOc1ccc(C2C(C(=O)OC)=CN(CCOC)C=C2C(=O)OC)cc1
viability [1]: 106%
Her2 level [2]: 109% (inactive)
viability [3]: 106% (inactive)
viability [4]: 90% (inactive)
viability [5]: 97.3% (inactive)
differential viability (reversal) ([6]; H69AR cells + 2 uM doxorubicin): -1.94% (inactive)
viability [6, 9]: 99.2%
viability [6, 10]: 97.3%
inhibition [7]: 0.64% (inactive)
inhibition [8]: -1.33% (inactive)

CCOC(=O)CSc1nc2ccccc2c(=O)n1NC(=O)c1ccccc1
viability [1]: 120%
Her2 level [2]: 78% (inactive)
viability [3]: 120% (inactive)
viability [4]: 86.6% (inactive)
viability [5]: 87.4% (inactive)
differential viability (reversal) ([6]; H69AR cells + 2 uM doxorubicin): 7% (inactive)
viability [6, 9]: 80.4%
viability [6, 10]: 87.4%
inhibition [7]: -3.29% (inactive)
inhibition [8]: -1.75% (inactive)

Cc1cccc2cc(C#N)c(NCCNC(=O)NC3CCCCC3)nc12
viability [1]: 97.5%
Her2 level [2]: 84.5% (inactive)
viability [3]: 97.5% (inactive)
viability [4]: 48.3% (inactive)
viability [5]: 75.1% (inactive)
differential viability (reversal) ([6]; H69AR cells + 2 uM doxorubicin): -7.59% (inactive)
viability [6, 9]: 82.7%
viability [6, 10]: 75.1%
inhibition [7]: -2.37% (inactive)
inhibition [8]: -3.45% (inactive)

CCn1c(C(Cc2ccccc2)NC(=O)COC)nc2ccccc21 (stereo not given)
viability [1]: 102%
Her2 level [2]: 92% (inactive)
viability [3]: 102% (inactive)
viability [4]: 102% (inactive)
viability [5]: 87.4% (inactive)
differential viability (reversal) ([6]; H69AR cells + 2 uM doxorubicin): 8.84% (inactive)
viability [6, 9]: 78.6%
viability [6, 10]: 87.4%
inhibition [7]: -6.13% (inactive)
inhibition [8]: 4% (inactive)

CCOC(=O)CNC(=O)Cn1cnc2c(nnn2-c2cccc(Cl)c2)c1=O
viability [1]: 82.5%
Her2 level [2]: 109% (inactive)
viability [3]: 82.5% (inactive)
viability [4]: 105% (inactive)
viability [5]: 107% (inactive)
differential viability (reversal) ([6]; H69AR cells + 2 uM doxorubicin): -1.7% (inactive)
viability [6, 9]: 108%
viability [6, 10]: 107%
inhibition [7]: -0.53% (inactive)
inhibition [8]: -6.83% (inactive)
